How the values were obtained:
Format in all cases: functional
Mus musculus [1] = test: In vivo anticonvulsant activity in male albino mice using the maximal electroshock seizure(MES) test upon intraperitoneal administration, expressed as logarithm of effective dose
Summary of the method: (§1)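 Mice (18–25 g) received the test agent intraperitoneally as a suspension in 0.5% (w/v) methylcellulose in water. A 60-cycle alternating current at 50 mA was applied for 0.2 s, and protection meant abolition of the hindlimb tonic extensor component. The ED50 was determined at the time of peak effect in groups of at least eight mice. At least two doses fell between 100% and 0% protection, and the 95% confidence interval was calculated by Finney's method.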

Mus musculus [2] = test: Anticonvulsant activity in mice following i.p. treatment and Maximal Electroshock Seizure (MES) test.
Summary of the method: (§2)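 Mice (18–25 g) received the compound ip as a suspension in 0.5% (w/v) methylcellulose in water. A 60-cycle alternating current of 50 mA was applied for 0.2 s. Protection was defined as abolition of the hindlimb tonic extensor component. […] ED50 and 95% confidence interval were calculated by Finney's methods.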

Mus musculus [3] = test: In vivo anticonvulsant activity in male albino mice using the maximal electroshock seizure(MES) test upon intraperitoneal administration; value ranges from 51.9 to 68; conditions: ip
Mus musculus [4] = test: In vivo anticonvulsant activity in male albino mice using the maximal electroshock (MES) test after intraperitoneal administration; conditions: ip; summary of the method: as §1
Mus musculus [5] = test: In vivo anticonvulsant activity in male albino mice using the maximal electroshock seizure(MES) test upon intraperitoneal administration (exp 2); conditions: ip; summary of the method: as §2
Mus musculus [6] = test: In vivo anticonvulsant activity in male albino mice using the maximal electroshock seizure(MES) test upon intraperitoneal administration, expressed as logarithm of effective dose; value ranges from 2.58 to 3.06; summary of the method: as §1
Mus musculus [7] = test: In vivo anticonvulsant activity in male albino mice using the maximal electroshock seizure(MES) test upon intraperitoneal administration (exp 1); conditions: ip; summary of the method: as §2
Mus musculus [8] = test: In vivo anticonvulsant activity in male albino mice using the maximal electroshock (MES) test after intraperitoneal administration (exp 1); conditions: ip; summary of the method: as §2
Mus musculus [9] = test: In vivo anticonvulsant activity in male albino mice using the maximal electroshock (MES) test after intraperitoneal administration (exp 2); conditions: ip; summary of the method: as §2
Mus musculus [10] = test: In vivo anticonvulsant activity in male albino mice using the maximal electroshock seizure(MES) test upon intraperitoneal administration; value ranges from 74.3 to 99.1; conditions: ip; summary of the method: as §2
Mus musculus [11] = test: In vivo anticonvulsant activity in male albino mice using the maximal electroshock seizure(MES) test upon intraperitoneal administration; value ranges from 46 to 61; conditions: ip
Mus musculus [12] = test: In vivo anticonvulsant activity in male albino mice using the maximal electroshock seizure(MES) test upon intraperitoneal administration; value ranges from 62.5 to 91; conditions: ip
Mus musculus [13] = test: In vivo anticonvulsant activity in male albino mice using the maximal electroshock seizure(MES) test upon intraperitoneal administration, expressed as logarithm of effective dose; value ranges from 2.08 to 2.60
Mus musculus [14] = test: In vivo anticonvulsant activity in male albino mice using the maximal electroshock (MES) test after intraperitoneal administration; value ranges from 76.8-120; conditions: ip; summary of the method: as §1
Mus musculus [15] = test: In vivo anticonvulsant activity in male albino mice using the maximal electroshock seizure(MES) test upon intraperitoneal administration; value ranges from 15 to 19; conditions: ip
Mus musculus [16] = test: In vivo anticonvulsant activity in male albino mice using the maximal electroshock (MES) test after intraperitoneal administration; value ranges from 21.4-40.8; conditions: ip
Mus musculus [17] = test: In vivo anticonvulsant activity in male albino mice using the maximal electroshock seizure(MES) test upon intraperitoneal administration, expressed as logarithm of effective dose; value ranges from 2.01 to 2.63
Mus musculus [18] = test: In vivo anticonvulsant activity in male albino mice using the maximal electroshock (MES) test after intraperitoneal administration; value ranges from 26.7-37.8; conditions: ip
Mus musculus [19] = test: In vivo anticonvulsant activity in male albino mice using the maximal electroshock seizure(MES) test upon intraperitoneal administration, expressed as logarithm of effective dose; value ranges from 2.10 to 2.63
Mus musculus [20] = test: In vivo anticonvulsant activity in male albino mice using the maximal electroshock seizure(MES) test upon intraperitoneal administration (exp-1); conditions: ip; summary of the method: as §1
Mus musculus [21] = test: In vivo anticonvulsant activity in male albino mice using the maximal electroshock seizure(MES) test upon intraperitoneal administration (exp-2); conditions: ip; summary of the method: as §1

SMILES: CC(=O)NC(C(=O)NCc1ccccc1)c1cccs1 (configuration not stated)
- Log ED50 (Mus musculus [1]): 2.19 uM kg-1

SMILES: C=CCC(NC(C)=O)C(=O)NCc1ccccc1 (configuration not stated)
- Log ED50 (Mus musculus [1]): 2.16 uM kg-1

SMILES: CC(=O)NC(C(=O)NCc1ccccc1)N(C)C (configuration not stated)
- Log ED50 (Mus musculus [2]): 2.26 uM kg-1

SMILES: CC(=O)NC(C(=O)NCc1cccc(F)c1)c1ccco1 (configuration not stated)
- Log ED50 (Mus musculus [1]): 1.66 uM kg-1

SMILES: CC(=O)NC(=O)NCc1ccccc1
- Log ED50 (Mus musculus [1]): 2.5 uM kg-1
- ED50 (Mus musculus [3]): 60.1 mg/kg

SMILES: CC(=O)NC(C(=O)NCc1ccccc1)c1ccco1 (configuration not stated)
- Log ED50 (Mus musculus [1]): 1.58 uM kg-1

SMILES: CC(=O)NC(C)C(=O)NCCCc1ccccc1 (configuration not stated)
- Log ED50 (Mus musculus [2]): 2.55 uM kg-1
- ED50 (Mus musculus [4]): 87.6 mg/kg

SMILES: CC(=O)NC(C(=O)NCc1ccccc1)c1ncccn1 (configuration not stated)
- Log ED50 (Mus musculus [1]): 1.46 uM kg-1

SMILES: COCC(NC(C)=O)C(=O)N(C)Cc1ccccc1 (configuration not stated)
- ED50 (Mus musculus [5]): < 300 mg/kg
- Log ED50 (Mus musculus [6]): 3.06 uM kg-1
- ED50 (Mus musculus [7]): > 100 mg/kg

SMILES: CCCC(N)C(=O)NCc1ccccc1 (configuration not stated)
- ED50 (Mus musculus [8]): > 30 mg/kg
- Log ED50 (Mus musculus [2]): 2.69 uM kg-1
- ED50 (Mus musculus [9]): < 100 mg/kg

SMILES: CC(=O)NC(C(=O)NCc1ccccc1F)c1ccco1 (configuration not stated)
- Log ED50 (Mus musculus [1]): 2.14 uM kg-1

SMILES: CC(=O)NC(C(=O)NCc1ccc(F)cc1)c1ccco1 (configuration not stated)
- Log ED50 (Mus musculus [1]): 1.64 uM kg-1

SMILES: CCN(C(C)=O)C(C)C(=O)NCc1ccccc1 (configuration not stated)
- ED50 (Mus musculus [10]): 85 mg/kg
- Log ED50 (Mus musculus [1]): 2.53 uM kg-1

SMILES: O=C(NCc1ccccc1)C1CCCCN1 (configuration not stated)
- Log ED50 (Mus musculus [1]): 2.38 uM kg-1
- ED50 (Mus musculus [11]): 53 mg/kg

SMILES: CC(=O)NC(C)C(=O)NCc1cccc(F)c1 (configuration not stated)
- ED50 (Mus musculus [12]): 77.3 mg/kg
- Log ED50 (Mus musculus [1]): 2.51 uM kg-1

SMILES: CC(=O)NC(C(=O)NCc1ccccc1)c1nccs1 (configuration not stated)
- Log ED50 (Mus musculus [1]): 1.62 uM kg-1

SMILES: CC(=O)NC(Nc1ccc(N)cc1)C(=O)NCc1ccccc1 (configuration not stated)
- Log ED50 (Mus musculus [2]): 2.75 uM kg-1
- ED50 (Mus musculus [4]): 176 mg/kg

SMILES: CCC(C(=O)NCc1ccccc1)N(C)C(C)=O (configuration not stated)
- Log ED50 (Mus musculus [13]): 2.6 uM kg-1
- ED50 (Mus musculus [5]): < 100 mg/kg
- ED50 (Mus musculus [7]): > 30 mg/kg

SMILES: CC(=O)NC(C(=O)NCc1ccccc1)c1ccccn1 (configuration not stated)
- Log ED50 (Mus musculus [1]): 1.58 uM kg-1

SMILES: CC(=O)NC(Nc1cccc(N)c1)C(=O)NCc1ccccc1 (configuration not stated)
- ED50 (Mus musculus [14]): 98.6 mg/kg
- Log ED50 (Mus musculus [2]): 2.5 uM kg-1

SMILES: CCOCC(NC(C)=O)C(=O)NCc1ccccc1 (configuration not stated)
- Log ED50 (Mus musculus [1]): 1.81 uM kg-1
- ED50 (Mus musculus [15]): 17 mg/kg

SMILES: CNC(C)C(=O)NCc1ccccc1 (configuration not stated)
- ED50 (Mus musculus [16]): 31.2 mg/kg
- Log ED50 (Mus musculus [2]): 2.21 uM kg-1

SMILES: CC(=O)NC(C(=O)NCc1cc(F)ccc1F)c1ccco1 (configuration not stated)
- Log ED50 (Mus musculus [1]): 1.89 uM kg-1

SMILES: CC(=O)NC(N)C(=O)NCc1ccccc1 (configuration not stated)
- Log ED50 (Mus musculus [2]): 2.47 uM kg-1

SMILES: COCC(NC=O)C(=O)NCc1ccccc1 (configuration not stated)
- ED50 (Mus musculus [5]): < 100 mg/kg
- Log ED50 (Mus musculus [17]): 2.63 uM kg-1
- ED50 (Mus musculus [7]): > 30 mg/kg

SMILES: C=CC(=O)NC(COC)C(=O)NCc1ccccc1 (configuration not stated)
- ED50 (Mus musculus [5]): < 300 mg/kg
- Log ED50 (Mus musculus [6]): 3.06 uM kg-1
- ED50 (Mus musculus [7]): > 100 mg/kg

SMILES: CC(=O)NC(C(=O)NCc1ccccc1)c1ccc[nH]1 (configuration not stated)
- Log ED50 (Mus musculus [1]): 1.77 uM kg-1

SMILES: CC(=O)NC(C(=O)NCc1ccccc1)N1CC=CO1 (configuration not stated)
- Log ED50 (Mus musculus [2]): 2.05 uM kg-1
- ED50 (Mus musculus [18]): 31.4 mg/kg

SMILES: CC(=O)N(C)C(C)C(=O)NCc1ccccc1 (configuration not stated)
- Log ED50 (Mus musculus [19]): 2.63 uM kg-1
- ED50 (Mus musculus [20]): > 30 mg/kg
- ED50 (Mus musculus [21]): < 100 mg/kg

SMILES: CCNC(NC(C)=O)C(=O)NCc1ccccc1 (configuration not stated)
- Log ED50 (Mus musculus [2]): 2.23 uM kg-1

Source: ChEMBL document CHEMBL1135992, “Quantitative structure-activity relationship analysis of functionalized amino acid anticonvulsant agents using k nearest neighbor and simulated annealing PLS methods” (2002)
